Active and inactive are the calls of the source. The rule behind the calls is not given here. Starred links: 1 amine or outer side, 2 acyl side, 3 side chain; linkers in the order of their positions; H or OH if unused. Residues, ends and D or L forms follow the SMILES beside them. *: point of attachment. Benzenesulfonyl(4-F) = O=S(=O)(c1ccc(F)cc1)*; NH(1-Adamantyl) = C1C2CC3CC1CC(N*)(C2)C3; Cyclohexanecarbonyl = O=C(C1CCCCC1)*; Fmoc = O=C(OCC1c2ccccc2-c2ccccc21)*; Benzoyl(4-F) = O=C(c1ccc(F)cc1)*; Piperazinyl(4-Me) = CN1CCN(*)CC1; Decanoyl = CCCCCCCCCC(=O)*; Cbz = O=C(OCc1ccccc1)*; NHcHex = C1CCC(N*)CC1; CO = O=C([*:1])[*:2]; OtBu = CC(C)(C)O*; X3 = OC1CN(*)C1; OAll = C=CCO*
Assays:
HEK293 [1] = assay: Modulation of recombinant human FGF141b (1 to 252 residues)-recombinant human Nav1.6 C-terminal tail (1763 to 1976 residues) protein-protein interaction expressed in HEK293 cells assessed as relative luminescence value at 50 uM measured at 2 mins interval for 20 mins by split-luciferase complementation assay relative to control; type: cell-based; conditions: time min 2-20
How it was run: (§1)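 Double-stable HEK293 line expressing CLuc-FGF14 and CD4-Nav1.6-C-tail-NLuc, kept on G418 and puromycin. Cells seeded for 24 h, then given compound for 1 h in serum-free, phenol red-free DMEM/F12 with a final 0.5% DMSO: 50 μM for screening, 0.25–100 μM over eight concentrations for dose-response; n = 4. D-luciferin added and read every 2 min for 20 min at 37 °C. Peak luminescence expressed as percent of per-plate DMSO mean (n = 32). IC50 from four-parameter nonlinear fit. At least 3 experiments.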

[2] = Modulation of recombinant human FGF141b (1 to 252 residues)-recombinant human Nav1.6 C-terminal tail (1763 to 1976 residues) protein-protein interaction expressed in HEK293 cells measured at 2 mins interval for 20 mins by split-luciferase complementation assay; type: cell-based; how it was run: as §1
HEK293 [3] = assay: Modulation of recombinant human FGF141b (1 to 252 residues)-recombinant human Nav1.6 C-terminal tail (1763 to 1976 residues) protein-protein interaction expressed in HEK293 cells measured at 2 mins interval for 20 mins by split-luciferase complementation assay relative to control; type: cell-based; conditions: filed as modulator, time min 2-20; how it was run: as §1
HEK293 [4] = assay: Inhibition of full-length Photinus pyralis luciferase transfected in HEK293 cells at 25 uM incubated for 1 hrs by split-luciferase complementation assay; type: cell-based
How it was run: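 HEK293 cells transfected with full-length Photinus pyralis luciferase, then treated 1 h with 25 μM compound (n = 4) or 0.5% DMSO (n = 32). Luminescence read after D-luciferin addition, as in the LCA, normalized to per-plate DMSO controls. One-way ANOVA with Dunnett's test.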

[5] = target: T1, Fibroblast growth factor 14 (Homo sapiens) (UniProt Q92915); assay: Binding affinity to human recombinant FGF14 expressed in Escherichia coli BL21 assessed as assessed as induction of protein denaturation by measuring change in melting temperature at 50 uM by fluorescent dye based thermal shift assay; conditions: filed as modulator
T1 sequence (whole entry): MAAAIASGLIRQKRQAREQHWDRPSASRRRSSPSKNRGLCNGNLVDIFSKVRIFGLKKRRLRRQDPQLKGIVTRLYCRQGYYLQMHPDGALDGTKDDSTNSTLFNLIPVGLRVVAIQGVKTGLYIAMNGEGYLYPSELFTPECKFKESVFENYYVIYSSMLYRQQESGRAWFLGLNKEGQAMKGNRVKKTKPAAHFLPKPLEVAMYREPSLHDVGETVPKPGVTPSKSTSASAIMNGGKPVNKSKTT

[6] = target: T2, Sodium channel protein type 8 subunit alpha (Homo sapiens, UniProt Q9UQD0); assay: Binding affinity to human recombinant Nav1.6 C-terminal domain expressed in Escherichia coli BL21 assessed as assessed as induction of protein denaturation by measuring change in melting temperature at 10 uM by fluorescent dye based thermal shift assay; conditions: filed as modulator, dose 50.0 µM
Target sequence in this assay (Q9UQD0 whole entry, looked up, the tested form may be a part): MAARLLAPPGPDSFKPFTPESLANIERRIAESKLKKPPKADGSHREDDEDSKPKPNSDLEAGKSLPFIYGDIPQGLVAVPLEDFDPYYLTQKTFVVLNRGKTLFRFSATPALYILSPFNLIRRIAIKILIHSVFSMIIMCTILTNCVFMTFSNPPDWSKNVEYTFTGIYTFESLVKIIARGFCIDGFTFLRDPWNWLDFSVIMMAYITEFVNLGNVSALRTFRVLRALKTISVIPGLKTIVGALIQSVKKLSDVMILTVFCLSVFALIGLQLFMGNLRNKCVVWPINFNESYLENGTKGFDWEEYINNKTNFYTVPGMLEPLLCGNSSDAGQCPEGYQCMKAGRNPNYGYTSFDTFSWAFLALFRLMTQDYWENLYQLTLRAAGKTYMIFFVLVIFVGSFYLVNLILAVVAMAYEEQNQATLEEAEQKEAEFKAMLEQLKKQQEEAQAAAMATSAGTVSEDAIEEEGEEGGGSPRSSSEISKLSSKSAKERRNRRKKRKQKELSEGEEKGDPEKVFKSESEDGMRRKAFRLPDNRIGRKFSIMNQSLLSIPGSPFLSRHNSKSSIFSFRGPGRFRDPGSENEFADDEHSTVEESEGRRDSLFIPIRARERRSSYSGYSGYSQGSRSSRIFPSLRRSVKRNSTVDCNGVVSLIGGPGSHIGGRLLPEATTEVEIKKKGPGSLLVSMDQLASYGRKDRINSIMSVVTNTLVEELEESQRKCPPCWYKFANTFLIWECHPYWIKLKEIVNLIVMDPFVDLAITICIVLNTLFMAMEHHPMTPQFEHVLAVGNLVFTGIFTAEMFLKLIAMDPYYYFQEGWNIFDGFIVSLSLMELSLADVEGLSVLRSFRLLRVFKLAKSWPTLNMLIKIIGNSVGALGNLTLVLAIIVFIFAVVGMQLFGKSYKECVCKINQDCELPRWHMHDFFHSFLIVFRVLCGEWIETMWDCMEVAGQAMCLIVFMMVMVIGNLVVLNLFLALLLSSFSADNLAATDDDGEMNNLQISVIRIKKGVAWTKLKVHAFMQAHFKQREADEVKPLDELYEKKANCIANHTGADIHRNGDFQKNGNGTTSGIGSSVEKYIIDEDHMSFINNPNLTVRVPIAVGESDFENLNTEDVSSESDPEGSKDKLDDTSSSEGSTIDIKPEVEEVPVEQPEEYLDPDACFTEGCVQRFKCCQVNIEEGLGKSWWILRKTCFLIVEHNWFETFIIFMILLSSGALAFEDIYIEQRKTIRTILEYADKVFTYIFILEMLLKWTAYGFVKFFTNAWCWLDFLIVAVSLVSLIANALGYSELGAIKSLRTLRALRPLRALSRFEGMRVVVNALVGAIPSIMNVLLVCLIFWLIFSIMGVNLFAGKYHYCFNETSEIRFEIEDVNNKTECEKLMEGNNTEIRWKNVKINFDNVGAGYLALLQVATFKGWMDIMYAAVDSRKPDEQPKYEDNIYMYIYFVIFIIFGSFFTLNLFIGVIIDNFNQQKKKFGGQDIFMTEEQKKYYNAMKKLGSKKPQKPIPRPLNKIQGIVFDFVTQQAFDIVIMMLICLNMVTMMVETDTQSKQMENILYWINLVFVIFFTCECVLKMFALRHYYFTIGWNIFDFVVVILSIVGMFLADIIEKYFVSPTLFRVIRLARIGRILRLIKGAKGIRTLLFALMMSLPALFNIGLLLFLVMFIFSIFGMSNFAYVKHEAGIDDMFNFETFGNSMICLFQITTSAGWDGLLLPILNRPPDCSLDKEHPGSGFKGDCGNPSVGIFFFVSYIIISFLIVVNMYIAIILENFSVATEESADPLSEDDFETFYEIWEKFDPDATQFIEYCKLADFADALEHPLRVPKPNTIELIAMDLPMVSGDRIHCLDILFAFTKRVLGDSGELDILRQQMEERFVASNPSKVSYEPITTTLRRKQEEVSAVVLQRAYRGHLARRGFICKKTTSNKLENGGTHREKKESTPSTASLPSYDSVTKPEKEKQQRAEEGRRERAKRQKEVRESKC

[7] = target: T2, Sodium channel protein type 8 subunit alpha; assay: Binding affinity to human recombinant Nav1.6 C-terminal domain expressed in Escherichia coli BL21 assessed as dissociation constant by SPR analysis
How it was run: (§2)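 Biacore T100 runs with FGF14 (17,896 RU) or Nav1.6 C-tail (6,800 RU) amine-coupled on CM5 at pH 5.5. Compounds at 0.195–200 μM in PBS, 0.005% Tween-20, 2% DMSO; 50 μL/min at 25 °C. 120 s association, 150 s dissociation, DMSO calibration, blank subtraction. Rates from a Langmuir 1:1 fit; KD averages the kinetic and steady-state values. At least duplicate experiments.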
Target sequence in this assay (Q9UQD0 whole entry, the tested form may be a part): as the sequence (Q9UQD0 whole entry, looked up, the tested form may be a part) above

[8] = target: T2, Sodium channel protein type 8 subunit alpha; assay: Binding affinity to human recombinant Nav1.6 C-terminal domain expressed in Escherichia coli BL21 assessed as association rate constant by SPR analysis; conditions: filed as modulator; how it was run: as §2
Target sequence in this assay (Q9UQD0 whole entry, looked up, the tested form may be a part): as above

[9] = target: T2, Sodium channel protein type 8 subunit alpha; assay: Binding affinity to human recombinant Nav1.6 C-terminal domain expressed in Escherichia coli BL21 assessed as dissociation rate constant by SPR analysis; conditions: filed as modulator; how it was run: as §2
Target sequence in this assay (Q9UQD0 whole entry, looked up, the tested form may be a part): as above

HEK293 [10] = assay: Cytotoxicity against HEK293 cells assessed as reduction in cell viability measured after 18 hrs by celltiter-blue assay; conditions: human, hek293, 18 h

In the case of `CC(C)C[C@H](NC(=O)[C@@H]1CCCN1C(=O)OCc1ccccc1)C(=O)N[C@@H](CCC(=O)OC(C)(C)C)C(=O)N[C@H](C(=O)NC1CCCCC1)C(C)C` (Cbz-PLE(OtBu)V-NHcHex), the Activity (HEK293 [1]) is reported as 117%.
`C=CCOC(=O)[C@@H](NC(=O)[C@H](CCC(=O)OC(C)(C)C)NC(=O)[C@H](CC(C)C)NC(=O)[C@@H]1CCCN1C(=O)OCc1ccccc1)C(C)C` (Cbz-PLE(OtBu)V-OAll) gave an Activity (HEK293 [1]; filed as modulator) of 11.9%, an IC50 [2] of 15.4 µM and an Efficacy (HEK293 [3]) of 90.7%. The inhibition (HEK293 [4]) was “inactive”, the ΔTm [5] was 0.67 °C and the ΔTm [6] was -0.87 °C. The Kd [7] was over 200 µM, the K [8] was 2.57 10^5/M/s and the K [9] was 4.49 10^-3/s. For the same compound, the Activity (HEK293 [10]) was “Non-Toxic”.
In the case of `COC(=O)[C@@H](NC(=O)[C@H](CCC(=O)OC(C)(C)C)NC(=O)[C@H](CC(C)C)NC(=O)[C@@H]1CCCN1C(=O)OCc1ccccc1)C(C)C` (Cbz-PLE(OtBu)V-OMe), the Activity (HEK293 [1]; filed as modulator) is reported as 39.8%, the IC50 [2] is reported as 22.4 µM and the Efficacy (HEK293 [3]) is reported as 93.3%. The inhibition (HEK293 [4]) was “inactive” and the Activity (HEK293 [10]) was “Non-Toxic”.
For `CC(C)C[C@H](NC(=O)[C@@H]1CCCN1C(=O)OCc1ccccc1)C(=O)N[C@@H](CCC(=O)OC(C)(C)C)C(=O)N[C@H](C(=O)N1CC(O)C1)C(C)C` (Cbz-PLE(OtBu)V-X3), the Activity (HEK293 [1]) was 112%.
Compound `CC(C)C[C@H](NC(=O)[C@@H]1CCCN1C(=O)OCc1ccccc1)C(=O)N[C@@H](CCC(=O)OC(C)(C)C)C(=O)N[C@H](C(=O)NC12CC3CC(CC(C3)C1)C2)C(C)C` (Cbz-PLE(OtBu)V-{NH(1-Adamantyl)}) has an Activity (HEK293 [1]) of 81.5%.
`CC(C)C[C@H](NC(=O)[C@@H]1CCCN1C(=O)OCc1ccccc1)C(=O)N[C@@H](CCC(=O)OC(C)(C)C)C(=O)N[C@H](C(=O)N1CCN(C)CC1)C(C)C` (Cbz-PLE(OtBu)V-{Piperazinyl(4-Me)}) showed an Activity (HEK293 [1]) of 54.2%.
`CC(C)C[C@H](NC(=O)[C@@H]1CCCN1C(=O)C1CCCCC1)C(=O)N[C@@H](CCC(=O)OC(C)(C)C)C(=O)N[C@H](C(N)=O)C(C)C` (Cyclohexanecarbonyl-PLE(OtBu)V-NH2) gave an Activity (HEK293 [1]) of 104%.
In the case of `CCCCCCCCCC(=O)N1CCC[C@H]1C(=O)N[C@@H](CC(C)C)C(=O)N[C@@H](CCC(=O)OC(C)(C)C)C(=O)N[C@H](C(N)=O)C(C)C` (Decanoyl-PLE(OtBu)V-NH2), the Activity (HEK293 [1]) is reported as 114%.
`COC(=O)[C@@H](NC(=O)[C@H](CCC(=O)OC(C)(C)C)NC(=O)[C@H](CC(C)C)NC(=O)[C@@H]1CCCN1C(=O)OCC1c2ccccc2-c2ccccc21)C(C)C` (Fmoc-PLE(OtBu)V-OMe) showed an Activity (HEK293 [1]) of 76.9%.
`CC(C)C[C@H](NC(=O)[C@@H]1CCCN1)C(=O)N[C@@H](CCC(=O)OC(C)(C)C)C(=O)N[C@H](C(N)=O)C(C)C` (H-PLE(OtBu)V-NH2) gave an Activity (HEK293 [1]) of 114%.
Work on `CC(C)C[C@H](NC(=O)[C@@H]1CCCN1S(=O)(=O)c1ccc(F)cc1)C(=O)N[C@@H](CCC(=O)OC(C)(C)C)C(=O)N[C@H](C(N)=O)C(C)C` ({Benzenesulfonyl(4-F)}-PLE(OtBu)V-NH2) yielded an Activity (HEK293 [1]) of 86.4%.
For `CC(C)C[C@H](NC(=O)[C@@H]1CCCN1C(=O)c1ccc(F)cc1)C(=O)N[C@@H](CCC(=O)OC(C)(C)C)C(=O)N[C@H](C(N)=O)C(C)C` ({Benzoyl(4-F)}-PLE(OtBu)V-NH2), the inhibition (HEK293 [4]) was “inactive” and the Activity (HEK293 [10]) was “Non-Toxic”.
Compound `CC(C)C[C@H](NC(=O)[C@@H]1CCCN1C(=O)NC12CC3CC(CC(C3)C1)C2)C(=O)N[C@@H](CCC(=O)OC(C)(C)C)C(=O)N[C@H](C(N)=O)C(C)C` ({NH(1-Adamantyl)-CO}-PLE(OtBu)V-NH2) has an Activity (HEK293 [1]) of 83.5%.
